Measurements: ChEMBL document CHEMBL2434893, “Synthesis, DNA binding and anti-leukemic activity of an aminoacyl nucleolipid” (Bioorg Med Chem Lett, 2013)

Experiments:
HCT-15 = test: Cytotoxicity against human HCT15 cells assessed as cell growth at 10 uM after 48 hrs by SRB assay relative to control; assay type: functional; settings: HCT-15, 48 h, read-out: Activity
Procedure, shortened: (§1)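 NCI Developmental Therapeutics Program 60-cell-line screen at a single dose of 10 μM. Cells incubated with compound for 48 h at 37 °C before viability determination.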

CCRF-CEM = test: Cytotoxicity against human CCRF-CEM cells assessed as cell growth at 10 uM after 48 hrs by SRB assay relative to control; assay type: functional; settings: read-out: Activity; procedure, shortened: as §1
[1] = Binding affinity to GRP78 duplex DNA (unknown origin) assessed as change in melting temperature at 0.2 mM after 36 hrs by thermal denaturation assay
Procedure, shortened: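 Duplex DNA (1.1 μM) annealed from complementary strands in phosphate buffer (140 mM KCl, 1 mM MgCl₂, 5 mM sodium phosphate, pH 7.2), with ligand 0.2–3.9 mM. Melting followed as % hyperchromicity at 260 nm over 5–90 °C. Tm shift measured against native duplex.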

SK-OV-3 = test: Cytotoxicity against human SKOV3 cells assessed as cell growth at 10 uM after 48 hrs by SRB assay relative to control; assay type: functional; settings: SK-OV-3, 48 h, read-out: Activity
Procedure, shortened: (§2)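 Single-dose (10 μM) screen run by the NCI Developmental Therapeutics Program on its 60 human cancer cell line panel. Viability was determined after 48 h incubation with the cells at 37 °C.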

HCT-116 = test: Cytotoxicity against human HCT116 cells assessed as cell growth at 10 uM after 48 hrs by SRB assay relative to control; assay type: functional; settings: HCT-116, 48 h, read-out: Activity; procedure, shortened: as §1
[2] = Stability in phosphate buffer assessed as formation of guanine-tetraplex structure at 0.2 to 3.9 mM at 25 degC by CD spectrophotometric analysis; assay type: physicochemical; settings: 3900 µM
Procedure, shortened: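 GRP78 DNA duplex was annealed from complementary single strands in phosphate binding buffer (140 mM KCl, 1 mM MgCl₂, 5 mM Na₂HPO₄, pH 7.2), then titrated with ligand at 0.2–3.9 mM. CD spectra were recorded, and molar ellipticity was followed at the 260–280 nm maximum and the 248 nm minimum.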

SK-MEL-28 = test: Cytotoxicity against human SK-MEL-28 cells assessed as cell growth at 10 uM after 48 hrs by SRB assay relative to control; assay type: functional; settings: SK-MEL-28, 48 h, read-out: Activity; procedure, shortened: as §1
NCI-H23 = test: Cytotoxicity against human NCI-H23 cells assessed as cell growth at 10 uM after 48 hrs by SRB assay relative to control; assay type: functional; settings: NCI-H23, 48 h, read-out: Activity; procedure, shortened: as §1
HOP-62 = test: Cytotoxicity against human HOP62 cells assessed as cell growth at 10 uM after 48 hrs by SRB assay relative to control; assay type: functional; settings: HOP-62, 48 h, read-out: Activity; procedure, shortened: as §1
SK-MEL-5 = test: Cytotoxicity against human SK-MEL-5 cells assessed as cell growth at 10 uM after 48 hrs by SRB assay relative to control; assay type: functional; settings: SK-MEL-5, 48 h, read-out: Activity; procedure, shortened: as §1
SF-295 = test: Cytotoxicity against human SF295 cells assessed as cell growth at 10 uM after 48 hrs by SRB assay relative to control; assay type: functional; settings: SF-295, 48 h, read-out: Activity; procedure, shortened: as §1
SF-539 = test: Cytotoxicity against human SF539 cells assessed as cell growth at 10 uM after 48 hrs by SRB assay relative to control; assay type: functional; settings: SF-539, 48 h, read-out: Activity; procedure, shortened: as §1
UACC-62 = test: Cytotoxicity against human UACC62 cells assessed as cell growth at 10 uM after 48 hrs by SRB assay relative to control; assay type: functional; settings: UACC-62, 48 h, read-out: Activity; procedure, shortened: as §2
HCC 2998 = test: Cytotoxicity against human HCC2998 cells assessed as cell growth at 10 uM after 48 hrs by SRB assay relative to control; assay type: functional; settings: HCC 2998, 48 h, read-out: Activity; procedure, shortened: as §1
HT-29 = test: Cytotoxicity against human HT-29 cells assessed as cell growth at 10 uM after 48 hrs by SRB assay relative to control; assay type: functional; settings: HT-29, 48 h, read-out: Activity; procedure, shortened: as §1
NCI-H322M = test: Cytotoxicity against human NCI-H322M cells assessed as cell growth at 10 uM after 48 hrs by SRB assay relative to control; assay type: functional; settings: read-out: Activity; procedure, shortened: as §1
PC-3 = test: Cytotoxicity against human PC3 cells assessed as cell growth at 10 uM after 48 hrs by SRB assay relative to control; assay type: functional; settings: PC-3, 48 h, read-out: Activity; procedure, shortened: as §1
UACC-257 = test: Cytotoxicity against human UACC257 cells assessed as cell growth at 10 uM after 48 hrs by SRB assay relative to control; assay type: functional; settings: UACC-257, 48 h, read-out: Activity; procedure, shortened: as §2
LOX IMVI = test: Cytotoxicity against human LOXIMVI cells assessed as cell growth at 10 uM after 48 hrs by SRB assay relative to control; assay type: functional; settings: read-out: Activity; procedure, shortened: as §1
K562 = test: Cytotoxicity against human K562 cells assessed as cell growth at 10 uM after 48 hrs by SRB assay relative to control; assay type: functional; settings: K562, 48 h, read-out: Activity; procedure, shortened: as §1
MOLT-4 = test: Cytotoxicity against human MOLT4 cells assessed as cell growth at 10 uM after 48 hrs by SRB assay relative to control; assay type: functional; settings: MOLT-4, 48 h, read-out: Activity; procedure, shortened: as §1
SF-268 = test: Cytotoxicity against human SF268 cells assessed as cell growth at 10 uM after 48 hrs by SRB assay relative to control; assay type: functional; settings: SF-268, 48 h, read-out: Activity; procedure, shortened: as §1
CAKI-1 = test: Cytotoxicity against human Caki1 cells assessed as cell growth at 10 uM after 48 hrs by SRB assay relative to control; assay type: functional; settings: CAKI-1, 48 h, read-out: Activity; procedure, shortened: as §1
A549 = test: Cytotoxicity against human A549 cells assessed as cell growth at 10 uM after 48 hrs by SRB assay relative to control; assay type: functional; settings: A549, 48 h, read-out: Activity; procedure, shortened: as §1
RXF 393 = test: Cytotoxicity against human RXF393 cells assessed as cell growth at 10 uM after 48 hrs by SRB assay relative to control; assay type: functional; settings: RXF 393, 48 h, read-out: Activity; procedure, shortened: as §1
RPMI-8226 = test: Cytotoxicity against human RPMI8226 cells assessed as cell growth at 10 uM after 48 hrs by SRB assay relative to control; assay type: functional; settings: RPMI-8226, 48 h, read-out: Activity; procedure, shortened: as §1
NCI-H522 = test: Cytotoxicity against human NCI-H522 cells assessed as cell growth at 10 uM after 48 hrs by SRB assay relative to control; assay type: functional; settings: NCI-H522, 48 h, read-out: Activity; procedure, shortened: as §1
[3] = Binding affinity to GRP78 duplex DNA (unknown origin) at 0.7 mM after 36 hrs by gel shift mobility assay relative to control
Procedure, shortened: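 Complementary strands (0.57 μM) annealed in 30% sucrose in TAE buffer (89 mM Tris/acetate, 2.5 mM EDTA, […]), incubated 36 h at 37 °C with ligand at 0, 5, 25, 50, 100 equiv per DNA phosphate (0, 0.2, 0.9, 1.9, 3.9 mM). Run on 24% native PAGE. DNA bands visualized by UV-shadowing at 260 nm. K_D taken from the duplex band ratio with versus without ligand.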

For CCCCCCCCCCCCCCCC(=O)O[C@@H]1[C@H](OC(=O)CCCCCCCCCCCCCCC)[C@@H](C(=O)N[C@@H](CCCCN)C(=O)OC)O[C@H]1n1cnc2c(=O)[nH]c(NC(=O)C(C)C)nc21.Cl, the growth at 10 µM (HCT-15) was 96.6%, the growth at 10 µM (CCRF-CEM) was 86% and the ΔTm [1] was 4 °C. The growth at 10 µM (SK-OV-3) was 99.4%, the growth at 10 µM (HCT-116) was 85.4% and the Stability [2] was “Stable”. For the same compound, the growth at 10 µM (SK-MEL-28) was 113%, the growth at 10 µM (NCI-H23) was 97.8% and the growth at 10 µM (HOP-62) was 104%. The growth at 10 µM (SK-MEL-5) was 101%, the growth at 10 µM (SF-295) was 108% and the growth at 10 µM (SF-539) was 103%. The growth at 10 µM (UACC-62) was 112%, the growth at 10 µM (HCC 2998) was 101% and the growth at 10 µM (HT-29) was 98.2%. The growth at 10 µM (NCI-H322M) was 89.6%, the growth at 10 µM (PC-3) was 103% and the growth at 10 µM (UACC-257) was 90.1%. It also gave a growth at 10 µM (LOX IMVI) of 93.5%, a growth at 10 µM (K562) of 82.9% and a growth at 10 µM (MOLT-4) of 93.4%. For the same compound, the growth at 10 µM (SF-268) was 97.1%, the growth at 10 µM (CAKI-1) was 94% and the growth at 10 µM (A549) was 99.8%. It also gave a growth at 10 µM (RXF 393) of 105%, a growth at 10 µM (RPMI-8226) of 92.5% and a growth at 10 µM (NCI-H522) of 84.4%. It also gave an Activity [3] of 50%.
